Reference: ChEMBL document CHEMBL4359867, “Design, synthesis and biological evaluation of novel 4-anilinoquinazoline derivatives as hypoxia-selective EGFR and VEGFR-2 dual inhibitors” (Eur J Med Chem, 2019)
Active and inactive are the calls of the source. The calls are words filed in the database; no cut-off is given here.

Legend:
[1] = molecular target: Vascular endothelial growth factor receptor 2 (Homo sapiens, UniProt P35968); assay: Inhibition of N-terminal GST-tagged human VEGFR2 cytoplasmic domain (790 to 1356 residues) expressed in baculovirus expression system using FAM-22 peptide as substrate incubated for 10 mins followed by substrate addition by caliper method
Vascular endothelial growth factor receptor 2, sequence (P35968 whole entry, the tested form may be a part): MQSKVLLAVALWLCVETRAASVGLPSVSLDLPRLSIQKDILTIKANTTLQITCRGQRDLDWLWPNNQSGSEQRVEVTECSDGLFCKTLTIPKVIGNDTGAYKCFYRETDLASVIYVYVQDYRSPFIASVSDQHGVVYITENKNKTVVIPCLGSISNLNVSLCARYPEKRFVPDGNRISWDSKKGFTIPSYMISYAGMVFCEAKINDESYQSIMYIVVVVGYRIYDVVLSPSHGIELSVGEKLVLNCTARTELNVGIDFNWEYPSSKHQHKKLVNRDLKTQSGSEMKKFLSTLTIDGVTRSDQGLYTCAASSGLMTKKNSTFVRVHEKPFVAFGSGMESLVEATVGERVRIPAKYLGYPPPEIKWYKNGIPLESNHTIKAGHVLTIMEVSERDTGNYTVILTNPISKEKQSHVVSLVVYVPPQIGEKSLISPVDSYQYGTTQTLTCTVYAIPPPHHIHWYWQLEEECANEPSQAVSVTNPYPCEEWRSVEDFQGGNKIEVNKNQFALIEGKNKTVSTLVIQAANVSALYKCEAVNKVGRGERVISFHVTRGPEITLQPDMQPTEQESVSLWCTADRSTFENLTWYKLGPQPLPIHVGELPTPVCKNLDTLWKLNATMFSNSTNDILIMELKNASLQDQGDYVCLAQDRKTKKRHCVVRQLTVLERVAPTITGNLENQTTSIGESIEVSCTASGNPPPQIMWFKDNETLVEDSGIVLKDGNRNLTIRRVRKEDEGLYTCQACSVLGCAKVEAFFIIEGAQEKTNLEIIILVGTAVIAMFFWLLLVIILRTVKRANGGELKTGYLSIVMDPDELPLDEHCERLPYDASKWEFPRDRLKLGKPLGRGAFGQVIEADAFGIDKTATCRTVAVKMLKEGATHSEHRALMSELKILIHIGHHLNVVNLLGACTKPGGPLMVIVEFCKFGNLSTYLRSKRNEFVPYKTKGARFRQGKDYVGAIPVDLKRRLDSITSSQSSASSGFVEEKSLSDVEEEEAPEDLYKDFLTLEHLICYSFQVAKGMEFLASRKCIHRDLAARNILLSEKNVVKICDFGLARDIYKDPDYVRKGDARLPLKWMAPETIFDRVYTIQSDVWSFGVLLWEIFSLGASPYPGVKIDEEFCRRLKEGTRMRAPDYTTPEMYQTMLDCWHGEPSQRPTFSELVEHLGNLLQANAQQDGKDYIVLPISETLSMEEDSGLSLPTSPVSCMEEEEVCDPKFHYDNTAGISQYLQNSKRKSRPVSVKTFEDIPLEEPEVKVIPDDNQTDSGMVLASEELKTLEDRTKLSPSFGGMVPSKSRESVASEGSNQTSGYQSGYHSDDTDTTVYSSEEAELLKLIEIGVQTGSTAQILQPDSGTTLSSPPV
Summary of the method: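 Compounds (DMSO stocks 40 μM–0.2 nM, ten levels) tested in duplicate. Enzyme preincubated with compound 10 min at room temperature, then FAM-P22 peptide/ATP added and incubated at 28 °C. Stopped with EDTA-containing buffer. IC50 obtained by four-parameter Hill fit; staurosporine as reference.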

[2] = molecular target: Epidermal growth factor receptor (Homo sapiens, UniProt P00533); assay: Inhibition of N-terminal GST-tagged human EGFR cytoplasmic domain (669 to 1210 residues) expressed in baculovirus expression system using FAM-22 peptide as substrate incubated for 10 mins followed by substrate addition by caliper method
Epidermal growth factor receptor, sequence (P00533 whole entry, the tested form may be a part): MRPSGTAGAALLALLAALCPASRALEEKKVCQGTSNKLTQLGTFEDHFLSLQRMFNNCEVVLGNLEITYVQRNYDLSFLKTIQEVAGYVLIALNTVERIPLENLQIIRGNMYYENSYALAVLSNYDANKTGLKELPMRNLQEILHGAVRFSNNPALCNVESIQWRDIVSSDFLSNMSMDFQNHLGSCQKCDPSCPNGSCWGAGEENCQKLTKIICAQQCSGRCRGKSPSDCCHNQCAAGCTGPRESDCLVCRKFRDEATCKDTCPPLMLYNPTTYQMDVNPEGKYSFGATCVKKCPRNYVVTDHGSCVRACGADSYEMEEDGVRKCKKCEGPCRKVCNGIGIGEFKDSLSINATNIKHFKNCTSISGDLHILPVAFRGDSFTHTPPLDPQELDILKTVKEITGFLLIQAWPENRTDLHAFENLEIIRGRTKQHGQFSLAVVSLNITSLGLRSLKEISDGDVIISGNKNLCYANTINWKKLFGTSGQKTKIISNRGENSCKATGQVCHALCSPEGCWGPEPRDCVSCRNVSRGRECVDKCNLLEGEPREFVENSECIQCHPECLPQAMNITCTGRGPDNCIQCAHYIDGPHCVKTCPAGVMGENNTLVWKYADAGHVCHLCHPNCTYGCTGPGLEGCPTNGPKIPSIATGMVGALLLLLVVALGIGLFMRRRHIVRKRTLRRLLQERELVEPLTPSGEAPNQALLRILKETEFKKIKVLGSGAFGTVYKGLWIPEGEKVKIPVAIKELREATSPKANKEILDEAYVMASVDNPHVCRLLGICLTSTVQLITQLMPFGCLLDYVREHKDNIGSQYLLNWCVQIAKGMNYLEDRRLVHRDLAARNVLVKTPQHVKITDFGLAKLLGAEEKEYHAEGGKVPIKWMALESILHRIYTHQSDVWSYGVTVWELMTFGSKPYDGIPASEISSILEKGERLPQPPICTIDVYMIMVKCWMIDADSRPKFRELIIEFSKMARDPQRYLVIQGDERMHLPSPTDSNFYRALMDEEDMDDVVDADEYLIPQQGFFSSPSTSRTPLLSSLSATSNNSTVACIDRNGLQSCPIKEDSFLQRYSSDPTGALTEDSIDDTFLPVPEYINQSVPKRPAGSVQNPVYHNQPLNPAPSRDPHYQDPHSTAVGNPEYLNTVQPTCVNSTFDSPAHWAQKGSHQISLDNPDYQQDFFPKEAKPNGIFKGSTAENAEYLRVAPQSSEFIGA

[3] = Cytotoxicity against human A549 cells assessed as inhibition of cell growth at 0.5 uM after 48 hrs under normoxic condition by CCk-8 assay relative to control; format: cell-based
Summary of the method: (§1)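 RPMI-1640 with 10% fetal calf serum. Compounds dissolved in DMSO. Hypoxia produced chemically with cobalt(II) chloride; normoxic wells received no CoCl2. Viability read by CCK-8 (WST-8) at 450 nm, and inhibition ratio calculated against untreated control.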

[4] = Cytotoxicity against human NCI-H446 cells assessed as inhibition of cell growth at 0.5 uM after 48 hrs under normoxic condition by CCk-8 assay relative to control; format: cell-based; summary of the method: as §1
[5] = system: A549; assay: Antiproliferative activity against human A549 cells assessed as inhibition of cell growth at 0.5 uM after 48 hrs under hypoxic condition (200 uM CoCl2) by CCk-8 assay relative to control (reference value: 59.94%); format: functional; summary of the method: as §1
[6] = system: NCI-H446; assay: Antiproliferative activity against human NCI-H446 cells assessed as inhibition of cell growth at 0.5 uM after 48 hrs under hypoxic condition (200 uM CoCl2) by CCk-8 assay relative to control (reference value: 65.84%); format: functional; summary of the method: as §1
[7] = system: A549; assay: Antiproliferative activity against human A549 cells assessed as inhibition of cell growth at 0.5 uM in hypoxia condition (200 uM CoCl2) and under irradiation at 8 Gy for 24 hrs and measured after 24 hrs by CCK8 assay (reference value: 64.135%); format: functional
[8] = system: NCI-H446; assay: Antiproliferative activity against human NCI-H446 cells assessed as inhibition of cell growth at 0.5 uM in hypoxia condition (200 uM CoCl2) and under irradiation at 8 Gy for 24 hrs and measured after 24 hrs by CCK8 assay (reference value: 68.77%); format: functional
[9] = system: A549; assay: Antiproliferative activity against human A549 cells assessed as hypoxic sensitive enhancement ratio in presence of CoCl2; format: functional
[10] = system: A549; assay: Antiproliferative activity against human A549 cells assessed as hypoxic sensitive enhancement ratio in presence of Cocl2 under irradiation; format: functional
[11] = system: NCI-H446; assay: Antiproliferative activity against human NCI-H446 cells assessed as hypoxic sensitive enhancement ratio in presence of CoCl2; format: functional
[12] = system: NCI-H446; assay: Antiproliferative activity against human NCI-H446 cells assessed as hypoxic sensitive enhancement ratio in presence of Cocl2 under irradiation; format: functional
[13] = system: A549; assay: Downregulation of VEGF expression in human A549 cells at 5 uM after 24 hrs under normoxic condition by q-PCR analysis relative to control; format: cell-based; settings: a549, 24 h
[14] = system: A549; assay: Downregulation of VEGF expression in human A549 cells at 5 uM after 24 hrs under hypoxic condition by q-PCR analysis relative to control; format: functional
[15] = system: A549; assay: Antitumour activity against human A549 cells xenografted in Balb/c mouse assessed as tumour growth inhibition at 10 mg/kg, po administered daily and mesured at day 17 relative to control; format: functional; settings: 408 h, read-out: TGI
Summary of the method: (§2)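 Male BALB/c-nu mice, 1 × 10^7 A549 cells implanted sc in the flank. Dosing began seven days after implantation: 10 mg/kg oral, daily for 17 days, 5 mice per group, with a vehicle control group. Tumour size measured daily by caliper, with body weight and clinical signs also recorded daily. TGI calculated from volume changes relative to starting volumes versus control.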

[16] = system: A549; assay: Antitumour activity against human A549 cells xenografted in Balb/c mouse assessed as increase in tumour volume at 10 mg/kg, po administered daily and mesured after 7 days; format: functional, organism-based; summary of the method: as §2
[17] = system: A549; assay: Antitumour activity against human A549 cells xenografted in po dosed Balb/c mouse assessed as tumour growth inhibition administered daily for 18 days and […]; format: functional, organism-based
[18] = system: A549; assay: Antitumour activity against human A549 cells xenografted in Balb/c mouse assessed as tumour growth inhibition at 50 mg/kg, po administered daily and measured at day 18 relative to control; format: functional; settings: 432 h, read-out: TGI
Summary of the method: (§3)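 Male BALB/c-nu mice carrying sc flank A549 xenografts (1 × 10^7 cells). Dosing began 6–7 days post-inoculation, with oral 5, 15 or 50 mg/kg daily for 18 days and 3 mice per group. Tumours measured by caliper on days 4, 6, 8, 11, 13, 15 and 18. TGI derived from volume change from dosing start relative to untreated controls.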

[19] = system: A549; assay: Antitumour activity against human A549 cells xenografted in Balb/c mouse assessed as tumour growth inhibition at 5 mg/kg, po administered daily and measured at day 18 relative to control; format: functional; settings: 432 h, read-out: TGI; summary of the method: as §3
[20] = system: A549; assay: Antitumour activity against human A549 cells xenografted in Balb/c mouse assessed as tumour growth inhibition at 15 mg/kg, po administered daily and measured at day 18 relative to control; format: functional; settings: 432 h, read-out: TGI; summary of the method: as §3
[21] = Toxicity in Balb/c mouse xenografted with human A549 cells assessed as effect on weight loss at 10 mg/kg, po measured up to 17 days; format: organism-based; settings: in vivo, 408 h; summary of the method: as §2
[22] = Toxicity in Balb/c mouse xenografted with human A549 cells assessed as reduction in body weight at 10 mg/kg, po measured up to 8 days; format: organism-based; settings: in vivo, 192 h; summary of the method: as §2
[23] = Toxicity in po dosed Balb/c mouse assessed as maximum tolerated dose administered 5 times per week for 2 weeks; format: organism-based; settings: in vivo
[24] = Toxicity in Balb/c mouse assessed as effect on clinical signs at 100 mg/kg, po administered 5 times per week for 2 weeks; format: organism-based; settings: in vivo, 336 h
Summary of the method: (§4)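 Male BALB/c-nu mice dosed orally at 100 mg/kg, five times a week for two weeks with two days off each weekend. Clinical signs of toxicity and body weight monitored.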

[25] = Toxicity in Balb/c mouse assessed as weight loss at 100 mg/kg, po administered 5 times per week for 2 weeks; format: organism-based; settings: in vivo, 336 h; summary of the method: as §4

Compound | IC50 [1] | IC50 [2] | inhibition at 48 h, 0.5 µM [3] | inhibition at 48 h, 0.5 µM [4] | inhibition (INH) [5] | inhibition (INH) [6] | inhibition (INH) [7] | inhibition (INH) [8] | Ratio [9] | Ratio [10] | Ratio [11] | Ratio [12] | also measured
COc1cc2c(Nc3cccc(F)c3)ncnc2cc1OCCOCCNC(=O)Cn1cnc([N+](=O)[O-])n1 | 1200 nM | 3.11 nM | – | – | – | – | – | – | – | – | – | – | –
COc1cc2c(Nc3ccc(F)c(F)c3)ncnc2cc1OCCOCCOCCNC(=O)Cn1cnc([N+](=O)[O-])n1 | 1880 nM | 20 nM | – | – | – | – | – | – | – | – | – | – | –
COc1cc2c(Nc3ccc(Br)cc3F)ncnc2cc1OCC1CCN(C)CC1 [VANDETANIB] | – | – | 21.1% | 25.6% | – | – | – | – | – | – | – | – | Activity [22]: Toxic
COc1cc2c(Nc3ccc(F)cc3Cl)ncnc2cc1OCCOCCNC(=O)Cn1cnc([N+](=O)[O-])n1 | 4080 nM | 20.8 nM | 10.3% | 13.9% | 69.01% | 80.31% | 77.88% | 83.35% | 1.17 | 0.89 | 1.14 | 0.89 | –
COc1cc2c(Nc3ccc(Br)cc3F)ncnc2cc1OCCOCCNC(=O)Cn1cnc([N+](=O)[O-])n1 | 36.8 nM | 5.9 nM | 6.75% | 18.9% | 75.86% | 84.37% | 86.41% | 88.66% | 1.32 | 0.96 | 1.17 | 0.93 | fold change (FC) [13]: 0.1571; fold change (FC) [14]: 0.0011; inhibition in vivo at 10 mg/kg [15]: 63.9%; Activity [16]: Active; inhibition [17]: Dose-dependent effect; inhibition in vivo at 50 mg/kg [18]: 80.5%; inhibition in vivo at 5 mg/kg [19]: 31.2%; inhibition in vivo at 15 mg/kg [20]: 68.3%; Activity [21]: Non-Toxic; MTD at 336 h [23]: 100 mg/kg; Activity [24]: Non-Toxic; Activity [25]: Non-Toxic
COc1cc2c(Nc3ccc(F)c(F)c3)ncnc2cc1OCCOCCNC(=O)Cn1cnc([N+](=O)[O-])n1 | 1100 nM | 3.7 nM | – | – | – | – | – | – | – | – | – | – | –
COc1cc2/c(=N/c3ccc(Br)cc3F)nc[nH]c2cc1OCC1CCN(C)CC1 [VANDETANIB] | – | – | – | – | 67.26% | 77.67% | 81.44% | 82.02% | – | – | – | – | inhibition in vivo at 10 mg/kg [15]: 62.1%; Activity [16]: Active
COc1cc2c(Nc3ccc(F)cc3Cl)ncnc2cc1OCCOCCOCCNC(=O)Cn1cnc([N+](=O)[O-])n1 | 2870 nM | 12.9 nM | – | – | – | – | – | – | – | – | – | – | –

More lines, main results first:

IC50 [1] | IC50 [2] | Compound | inhibition at 48 h, 0.5 µM [3] | inhibition at 48 h, 0.5 µM [4] | inhibition (INH) [5] | inhibition (INH) [6] | inhibition (INH) [7] | inhibition (INH) [8] | Ratio [9] | Ratio [10] | Ratio [11] | Ratio [12] | also measured
864 nM | 16.4 nM | COc1cc2c(Nc3ccc(F)cc3)ncnc2cc1OCCOCCNC(=O)Cn1cnc([N+](=O)[O-])n1 | 8.43% | 11.1% | 72.53% | 78.7% | 76.94% | 80.58% | 1.25 | 0.86 | 1.13 | 0.86 | –
217 nM | 4.95 nM | COc1cc2c(Nc3ccc(Br)cc3F)ncnc2cc1OCCOCCOCCNC(=O)Cn1cnc([N+](=O)[O-])n1 | 16% | 20.4% | 74.36% | 78.81% | 80.36% | 84.92% | 1.2 | 0.9 | 1.08 | 0.91 | –
67.8 nM | – | COc1cc2c(Nc3ccc(Cl)c(Cl)c3F)ncnc2cc1OCCOCCNC(=O)Cn1cnc([N+](=O)[O-])n1 | 13.8% | 20.5% | 82.25% | 77.9% | 80.7% | 85% | – | – | – | – | fold change (FC) [13]: 0.1833; fold change (FC) [14]: 0.0037; inhibition in vivo at 10 mg/kg [15]: 49%; Activity [16]: Active; inhibition [17]: Dose-dependent effect; inhibition in vivo at 50 mg/kg [18]: 76.3%; inhibition in vivo at 5 mg/kg [19]: 28.1%; inhibition in vivo at 15 mg/kg [20]: 63.9%; Activity [21]: Non-Toxic
184 nM | 18.5 nM | COc1cc2c(Nc3ccc(C)c(Br)c3)ncnc2cc1OCCNC(=O)Cn1cnc([N+](=O)[O-])n1 | – | – | – | – | – | – | – | – | – | – | –
517 nM | 48.1 nM | COc1cc2c(Nc3ccc(F)cc3Cl)ncnc2cc1OCCNC(=O)Cn1cnc([N+](=O)[O-])n1 | – | – | – | – | – | – | – | – | – | – | –
245 nM | 6.24 nM | COc1cc2c(Nc3ccc(C)c(Br)c3)ncnc2cc1OCCOCCOCCNC(=O)Cn1cnc([N+](=O)[O-])n1 | – | – | – | – | – | – | – | – | – | – | –
407 nM | 0.37 nM | COc1cc2c(Nc3ccc(C)c(Br)c3)ncnc2cc1OCCOCCNC(=O)Cn1cnc([N+](=O)[O-])n1 | 5.48% | 18.6% | 65.39% | 77.71% | 69.18% | 80.1% | 1.15 | 0.8 | 1.08 | 0.86 | –
27.1 nM | 3.23 nM | COc1cc2c(Nc3ccc(Br)cc3F)ncnc2cc1OCC1CCN(C(=O)Cn2cncc2[N+](=O)[O-])CC1 | – | – | – | – | – | – | – | – | – | – | –
86.8 nM | 43.6 nM | COc1cc2c(Nc3ccc(Br)cc3F)ncnc2cc1OCCNC(=O)Cn1cnc([N+](=O)[O-])n1 | 14.9% | 16.8% | 72.99% | 76.34% | 80.3% | 79.03% | 1.19 | 0.9 | 1.07 | 0.85 | –
